Measurements gathered from unrelated publications.
Compare with care: the assays were run in different laboratories.

For `O=C1CCCCC1C1C2C=CC=CC1/C(=C/c1ccccc1)C2` (centres unmarked), the IC50 was 0.082 µM (Jurkat; cell growth or viability; flow cytometry).
`Cc1cc(Nc2ncc(Cl)c(Nc3ccccc3S(=O)(=O)C(C)C)n2)c(OC(C)C)cc1C1CCNCC1` gave an IC50 of 0.34 µM (Rh4; cell growth or viability; 72 h).
The IC50 of `CO[C@@H](C[C@H]1C(C)=CC[C@@H]2[C@]3(C)C[C@H](O[C@@H]4O[C@@H](C)[C@H](OC(=O)c5cccc(O)c5)[C@@H](O[C@@H]5O[C@H](CO)[C@@H](O)[C@H](O)[C@H]5NC(C)=O)[C@H]4O)[C@@H](O)C(C)(C)[C@H]3CC[C@]21C)[C@H](N)C(=O)O` is reported as 0.13 µM (LN-229; cell growth or viability; ATP luminescence; 6 days).
The IC50 of `C[C@@H](Oc1cc(-c2cnn(C3CCNCC3)c2)cnc1N)c1c(Cl)ccc(F)c1Cl` is reported as 0.58 µM (Rh4; cell growth or viability; 72 h).
`COc1ccc(C(=O)O[C@@H]2CN3Cc4c(cc5c(c4OC)OCO5)[C@@]24C=C[C@H](OC)C[C@@H]34)cc1OC` has an IC50 of 7.4 µM (MOLT-4; cell growth or viability; WST-1).
`C#Cc1cccc(Nc2ncnc3cc(OCCOC)c(OCCOC)cc23)c1` gave an IC50 of 0.06 µM (PaCa-2; cell growth or viability; MTT).
The IC50 of `C[C@H](Nc1ncnc2nc[nH]c12)c1cc2cccc(Cl)c2c(=O)n1-c1ccccc1` is reported as 0.1 µM (CD4+ T; lymphocyte proliferation; inhibitor).
With `CC[C@@]1(O)C(=O)OCc2c1cc1n(c2=O)Cc2cc3ccccc3nc2-1` the IC50 was 0.004 µM (RPMI 8402; cell growth or viability; MTT; 96 h).
With `CC(C)(C)SCCCC1=CC2C=CC=CC1C2C1CCCCC1=O` (centres unmarked) the IC50 was 0.057 µM (Jurkat; cell growth or viability; flow cytometry).
`O=c1c(O)c(-c2ccc(O)c(O)c2)oc2cc(O)cc(O)c12` gave an IC50 of 43.4 µM (SW780; cell growth or viability; ATP luminescence; 72 h).
For `O=C1CCCCC1C1C2C=CC=CC1C(CCCCOC1CCCCO1)=C2` (centres unmarked), the IC50 was 0.135 µM (Jurkat; cell growth or viability; flow cytometry).
For `CC(=O)c1cccc(N=Nc2c(C(=O)O)cc(O)c(O)c2O)c1`, the IC50 was 9.6 µM (PaCa-2; cell growth or viability; MTT).
For `COc1cc(Nc2nccc(-c3cnn4nc(OC)ccc34)n2)cc(C(F)(F)F)c1`, the IC50 was 0.5 µM (COV434; cell growth or viability; ATP luminescence).
With `COc1nc(OCc2cccc(-c3ccccc3)c2C)ccc1CNCCNC(C)=O` the IC50 was 2.9 µM (MC-38; cell growth or viability; MTT).
`COc1cccc(C(=O)O[C@@H]2CN3Cc4c(cc5c(c4OC)OCO5)[C@@]24C=C[C@H](OC)C[C@@H]34)c1` gave an IC50 of > 10 µM (MOLT-4; cell growth or viability; WST-1).
With `Oc1ccc(C(c2c[nH]c3ccccc23)c2c[nH]c3ccccc23)cc1` the IC50 was > 100 µM (LNCaP; cell growth or viability; MTT; 48 h).
`O=C(O)/C=C/c1ccc(O)c(O)c1` gave an IC50 of 5.1 µM (PaCa-2; cell growth or viability; MTT).
`CCOc1cc(OCC)cc(C(=O)O[C@@H]2CN3Cc4c(cc5c(c4OC)OCO5)[C@@]24C=C[C@H](OC)C[C@@H]34)c1` has an IC50 of 7.6 µM (MOLT-4; cell growth or viability; WST-1).
The IC50 of `O=C(O)/C=C/c1ccc(C(c2c[nH]c3ccccc23)c2c[nH]c3ccccc23)s1` is reported as 55 µM (LNCaP; cell growth or viability; MTT; 48 h).
`COc1ccc(-c2nc(OCc3cn(CC(=O)Nc4cccc(OC)c4)nn3)c3ccccc3n2)cc1` gave an IC50 of 82.7 µM (WRL68; cell growth or viability; MTT; 72 h).
`O=c1c(O[C@@H]2O[C@H](CO)[C@@H](O)[C@H](O)[C@H]2O)c(-c2ccc(O)c(O)c2)oc2cc(O)cc(O)c12` has an IC50 of 20.1 µM (SW780; cell growth or viability; ATP luminescence; 72 h).
`CC(C)C[C@H](NC(=O)[C@H](Cc1ccccc1)NC(=O)c1cnccn1)B(O)O` gave an IC50 of 0.011 µM (LOU-NH91; cell growth or viability; ATP luminescence).
With `COc1cc(-c2[o+]c3cc(O)cc(O)c3cc2O[C@@H]2O[C@H](CO)[C@@H](O)[C@H](O)[C@H]2O)ccc1O` the IC50 was 137 µM (SW780; cell growth or viability; ATP luminescence; 72 h).
For `Cn1cc(C(c2ccc(/C=C/C(=O)O)s2)c2cn(C)c3ccccc23)c2ccccc21`, the IC50 was > 20 µM (LNCaP; cell growth or viability; MTT; 48 h).
For `COc1cc(Nc2nc(C#N)cc3c(-c4ccccc4)n[nH]c23)cc(OC)c1OC`, the IC50 was 3 µM (MIA PaCa-2; cell growth or viability; MTS; 48 h).
The IC50 of `OC[C@H]1O[C@@H](Oc2cc3c(O)cc(O)cc3[o+]c2-c2ccc(O)c(O)c2)[C@H](O)[C@@H](O)[C@H]1O` is reported as 84.5 µM (SW780; cell growth or viability; ATP luminescence; 72 h).
`O=C(O)c1cc(O)c(O)c(O)c1` gave an IC50 of 17.5 µM (PaCa-2; cell growth or viability; MTT).
With `COc1cccc2c1C(=O)c1c(O)c3c(c(O)c1C2=O)C[C@@](O)(C(=O)CO)C[C@@H]3O[C@H]1C[C@H](N)[C@H](O)[C@H](C)O1` the IC50 was 0.049 µM (MIA PaCa-2; cell growth or viability; MTS; 48 h).
`O=C(O)c1ccc(C(c2c[nH]c3ccccc23)c2c[nH]c3ccccc23)cc1` has an IC50 of 21 µM (LNCaP; cell growth or viability; MTT; 48 h).
With `COc1cc2nccc(Oc3ccc(NC(=O)C4(C(=O)Nc5ccc(F)cc5)CC4)cc3)c2cc1OC` the IC50 was 3.09 µM (Rh4; cell growth or viability; 72 h).
`FC(F)(F)c1ccc(C(c2c[nH]c3ccccc23)c2c[nH]c3ccccc23)cc1` gave an IC50 of 13 µM (LNCaP; cell growth or viability; MTT; 48 h).
The IC50 of `CCN(CC)CCCCNc1ncc2cc(-c3cc(OC)cc(OC)c3)c(NC(=O)NC(C)(C)C)nc2n1` is reported as 0.05 µM (SW780; cell growth or viability; MTT; 5 days).
